In ChEMBL document CHEMBL4834428 one finds inhibition and Activity data, which are given here for three compounds.

For assay [1], the target named is T1, NAD-dependent protein deacetylase sirtuin-1 (Homo sapiens) (UniProt Q96EB6).
T1 sequence (whole entry): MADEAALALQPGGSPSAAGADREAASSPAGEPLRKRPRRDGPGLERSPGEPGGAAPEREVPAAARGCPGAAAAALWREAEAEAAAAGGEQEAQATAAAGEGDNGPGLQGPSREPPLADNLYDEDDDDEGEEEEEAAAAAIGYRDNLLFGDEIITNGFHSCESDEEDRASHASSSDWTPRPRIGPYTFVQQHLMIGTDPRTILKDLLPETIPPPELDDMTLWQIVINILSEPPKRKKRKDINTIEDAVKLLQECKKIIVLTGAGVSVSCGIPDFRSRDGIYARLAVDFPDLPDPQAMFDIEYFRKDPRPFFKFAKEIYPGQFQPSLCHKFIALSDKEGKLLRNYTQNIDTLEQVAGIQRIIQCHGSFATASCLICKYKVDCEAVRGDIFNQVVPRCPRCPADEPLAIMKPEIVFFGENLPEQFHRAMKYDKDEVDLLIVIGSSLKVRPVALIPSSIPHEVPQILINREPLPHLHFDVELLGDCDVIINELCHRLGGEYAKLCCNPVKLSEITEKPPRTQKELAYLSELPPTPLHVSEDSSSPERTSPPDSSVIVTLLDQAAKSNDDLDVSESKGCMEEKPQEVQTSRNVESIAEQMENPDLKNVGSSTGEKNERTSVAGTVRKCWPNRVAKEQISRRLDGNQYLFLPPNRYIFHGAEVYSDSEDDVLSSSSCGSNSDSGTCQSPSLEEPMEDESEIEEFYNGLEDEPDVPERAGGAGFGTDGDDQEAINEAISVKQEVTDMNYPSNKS
The assay is described as follows: Inhibition of His6-tagged SIRT1 (unknown origin) expressed in Escherichia coli BL21 (DE3) deacetylation activity incubated for 30 mins in presence of NAD+. The settings on record: dose 0.04-10 µM.

For assay [2], the target named is T1, NAD-dependent protein deacetylase sirtuin-1 (Homo sapiens). The assay is described as follows: Binding affinity to His6-tagged SIRT1 (unknown origin) expressed in Escherichia coli BL21 (DE3) assessed as increase in thermal stability at 0.1 mM and 41.5 degreeC using H3K18Ac peptide as substrate incubated for 10 mins in presence of NAD+ by SYPRO orange thermal shift assay.

Assay [3] deals with T2, NAD-dependent protein deacetylase sirtuin-3, mitochondrial (Homo sapiens) (UniProt Q9NTG7).
T2 sequence (whole entry): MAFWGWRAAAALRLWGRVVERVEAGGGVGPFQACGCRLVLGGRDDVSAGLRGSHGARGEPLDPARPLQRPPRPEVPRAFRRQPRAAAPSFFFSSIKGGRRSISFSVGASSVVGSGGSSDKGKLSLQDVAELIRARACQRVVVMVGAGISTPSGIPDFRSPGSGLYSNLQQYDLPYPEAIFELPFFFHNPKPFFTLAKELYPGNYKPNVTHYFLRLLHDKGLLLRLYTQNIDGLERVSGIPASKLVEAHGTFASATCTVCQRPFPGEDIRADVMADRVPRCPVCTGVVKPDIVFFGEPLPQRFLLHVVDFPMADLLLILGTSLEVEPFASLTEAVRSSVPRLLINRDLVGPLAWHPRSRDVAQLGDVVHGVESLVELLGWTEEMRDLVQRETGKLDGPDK
The assay is described as follows: Binding affinity to His6-tagged/TEV fused SIRT3 (unknown origin) expressed in Escherichia coli BL21 (DE3) assessed as thermal stability at 90 uM using H3K18Ac as substrate incubated for 20 mins in presence of NAD+ by GloMelt thermal shift assay. The gist of the method: (§1)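 SirT1 or SirT3 at 8 µM with 1 mM NAD⁺ and 0.25 mM H3K18ac; SirT2 at 16 µM with 1 mM NAD⁺ and 0.5 mM H4K16ac. Compound 90 µM, 20 min RT before dye addition and melting; ΔTm from melting curves.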

For assay [4], the target named is T3, NAD-dependent protein deacetylase sirtuin-2 (Homo sapiens) (UniProt Q8IXJ6).
T3 sequence (whole entry): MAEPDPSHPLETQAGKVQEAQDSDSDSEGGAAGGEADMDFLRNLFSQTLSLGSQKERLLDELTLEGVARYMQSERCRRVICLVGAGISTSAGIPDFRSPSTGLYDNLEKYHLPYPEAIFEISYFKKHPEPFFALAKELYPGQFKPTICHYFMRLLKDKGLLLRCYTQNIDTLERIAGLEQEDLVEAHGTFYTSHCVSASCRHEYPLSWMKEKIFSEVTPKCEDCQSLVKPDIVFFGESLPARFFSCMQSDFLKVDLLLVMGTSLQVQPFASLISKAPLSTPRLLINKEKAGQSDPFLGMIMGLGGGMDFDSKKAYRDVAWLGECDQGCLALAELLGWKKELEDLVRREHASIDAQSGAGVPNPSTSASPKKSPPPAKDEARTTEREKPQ
In words: Binding affinity to His6-tagged/TEV fused SIRT2 (unknown origin) expressed in Escherichia coli BL21 (DE3) assessed as thermal stability at 90 uM using H4K16Ac as substrate incubated for 20 mins in presence of NAD+ by GloMelt thermal shift assay. Put shortly:
as §1

The target in assay [5] is T1, NAD-dependent protein deacetylase sirtuin-1 (Homo sapiens). In words: Inhibition of His6-tagged SIRT1 (unknown origin) expressed in Escherichia coli BL21 (DE3) at 1 uM using Fluor-de-Lys-Ac-Gly-Gly-Lys(ac)-AMC peptide as substrate incubated for 5 mins by fluorescence assay. Put shortly:
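Conditions as the FLucK529ac deacetylase assay (100 nM SirT1, sirtuin buffer 2) but with 10 µM Ac-Gly-Gly-Lys(ac)-AMC substrate and inhibitors at 1 µM. Stopped with equal volume 2× trypsin (0.1 mg/mL); released coumarin read after 5 min RT, ex 355/em 460 nm.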

Assay [6] has the same target. The assay is described as follows: Binding affinity to His6-tagged SIRT1 (unknown origin) expressed in Escherichia coli BL21 (DE3) assessed as thermal stability at 90 uM using H3K18Ac as substrate incubated for 20 mins in presence of NAD+ by GloMelt thermal shift assay. Put shortly: as §1

Activity calls are given as the source filed them. The rule behind the calls is not given here.

Take `NC(=O)C1CCCc2c1[nH]c1ccc(Cl)cc21` (stereo unspecified): the inhibition result in assay [1] is “Dose-Dependent Effect”. Moreover, the result in assay [2] was Active.

On to `NC(=O)C1CN(Cc2ccc3nonc3c2)c2ccccc2O1` (stereo unspecified), for which the result in assay [3] and in assay [4] was inactive. Further, in assay [5], the inhibition result is “inactive”. The inhibition result in assay [1] is “Dose-Dependent Effect”. The result in assay [6] and in assay [2] was Active.

`N#Cc1ccccc1CN1CC(C(N)=O)Oc2ccccc21` (stereo in doubt; 4.27): the result in assay [3] and in assay [4] was inactive. Besides, the outcome in assay [6] was Active.
